PubChem BioAssay AID540347 (Broad Institute, 2011)
pIC50: −log10 of the molar value. Active and inactive are the calls of the source.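 How the source made its calls: active means viability loss with fitted half-maximal concentration at most ten times the top valid dose; inconclusive means flat fit with 30 to 70% inhibition, or poor fit; inactive means the rest, including rising signal.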

Key:
[1] = ATP-based growth inhibition in SK-MEL-5 cells – cell-based, CellTiter-Glo luminescence, dry powder samples, orthogonal assay for MITF inhibitor project, dose response (AID 540347); settings: SK-MEL-5 viability, CellTiter-Glo ATP luminescence, 24 h; at 35 µM (top of the series)
In short: (§1)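 Assay system: SK-MEL-5 melanoma cell line / Compound: Multiple-concentration series, compounds delivered by pin transfer / Schedule: 24 h compound exposure 37 °C, 5 min RT readout / Measured by: CellTiter-Glo luminescence measuring cellular ATP / Measure: cell viability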

[2] = test system: SK-MEL-5 viability, CellTiter-Glo ATP luminescence, 24 h; assay: as above
In short: as §1

Row | Compound | activity change, negative = inhibition [1] | pIC50 [2]
1 | O=C(Nc1ccc(-c2nc3ncccc3o2)cc1)c1ccc([N+](=O)[O-])o1 | 6.95% (inactive) | –
2 | O=C(COc1ccccc1)N/N=C/c1ccc([N+](=O)[O-])o1 | – | 4.45
3 | Cc1oc(-c2ccc(Cl)cc2)nc1CN1CCC(C(=O)NCCCN2CCCC(C)C2)CC1 (stereo not given) | -12.1% (inactive) | –
4 | Cc1nc2ccccc2n1/N=C/c1ccc([N+](=O)[O-])s1 | – | 5.02
5 | O=c1c(Cl)c2oc3ccccc3nc-2c2ccccc12 | – | 4.61
6 | CC1CCN(CC(CS(=O)(=O)c2ccc([N+](=O)[O-])cc2)N2CCC(C)CC2)CC1 (stereo not given) | 3.72% (inactive) | –
7 | COc1cc(/C=N/NC(N)=O)c(Br)cc1OCC(=O)Nc1ccccc1C | -15.2% (inactive) | –
8 | Cc1ccc(C(O)(c2ccc(C)c(C)c2)C2CN3CCC2CC3)cc1C (stereo not given) | -2.1% (inactive) | –
9 | CC1(C)CC(NC(=O)c2ccc(Cl)c(S(=O)(=O)N(Cc3ccccc3)c3ccccc3)c2)CC(C)(C)N1 | – | 4.53
10 | COc1cc2c(cc1OC)C(c1ccccc1)N(C(=O)CCl)CC2 (stereo not given) | – | 4.55
11 | CC(C)C(CCNC1CCN(C)CC1)c1ccc(Cl)cc1 (stereo not given) | – | 4.44
12 | CCN(CC)CCNC(=O)c1c(C)n(-c2ccccc2)c2cc(Br)c(OC)cc12 | -13.7% (inactive) | –
13 | Cc1ccc(C(=O)N/N=C/c2ccc([N+](=O)[O-])s2)cc1 | -12.1% (inactive) | –
14 | Cc1[nH]c2ccccc2c1C(=O)CCl | – | 4.56
15 | CCN1c2ccccc2NC2N=C(OC)C(c3ccccc3)C21 (stereo not given) | – | 5.32
16 | N=c1n(CCN2CCCC2)c2ccccc2n1CC(O)c1ccc(Cl)c(Cl)c1 (stereo not given) | – | 4.52
17 | Cc1ccc(C(C)C)c(OCc2nn(CC(=O)c3ccc(Cl)cc3)c3[n+]2CCCCC3)c1 | -4.44% (inactive) | –
18 | CN(C)CCCNC(=O)/C(=C\c1ccc(-c2ccc(Br)cc2)o1)NC(=O)c1ccccc1 | – | 4.50
19 | C=CCNC1=C(Cl)C(=O)c2ccccc2C1=O | – | 4.84
20 | Cc1cc(C(C)(C)C)cc(C)c1Cn1c2[n+](c3ccc(C(F)(F)F)cc31)CCCCC2 | – | 4.57
21 | CCN1CCCC1CNC(=O)c1ccc2c(c1)NC(=O)/C(=C\c1ccc(C)cc1)S2 (stereo not given) | – | 4.54
22 | COc1ccc(S(=O)(=O)N(C(C)=O)c2ccc(OC(C)=O)c3ccccc23)cc1[N+](=O)[O-] | – | 5.18
23 | CC1CCCCC1NC(=O)/C(C#N)=C/C=C/c1ccccc1[N+](=O)[O-] (stereo not given) | 9.93% (inactive) | –
24 | CC1=NNC(=O)/C1=C\c1cn(-c2ccccc2)nc1-c1ccc(F)cc1 | – | 4.59
25 | CCN1CCN(C2=C(NS(=O)(=O)c3ccc(Br)cc3)C(=O)c3ccccc3C2=O)CC1 | – | 4.47
